Some results are limits rather than exact numbers.

In one assay the test system is Leishmania braziliensis. Briefly: Antileishmanial activity against Leishmania braziliensis MHOM/BR/95/IOCL-2033 promastigotes after 24 hrs. The class given is functional, organism-based. In a few lines: (§1)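 Promastigotes grown in Schneider's Drosophila medium with 20% (v/v) heat-inactivated FCS, harvested late-log; log-phase cells at 4.0 × 10⁶ cells/mL in 96-well trays, 26 °C, 95% air/5% CO₂. Compounds in DMSO, 160–0.16 μg/mL, triplicate per concentration. Viability counted by Neubauer chamber after 24 h; IC50 = concentration inhibiting growth 50%. Pentamidine positive control.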

A further assay has as its system Leishmania guyanensis. Briefly: Antileishmanial activity against Leishmania guyanensis MHOM/BR/95/IOCL-2092 promastigotes after 24 hrs. Format: functional, organism-based. In a few lines: as §1

On to `COc1c(OC)c2c3c(nccc3c1OC)C(=O)c1ccccc1-2` [HOMOMOSCHATOLINE], for which the IC50 with Leishmania braziliensis was 321 µM; in the assay with Leishmania guyanensis it was 104 µM.

Turning to `O=C1c2ccccc2-c2c3c(cc4ccnc1c24)OCO3` [LIRIODENINE], the IC50 with Leishmania braziliensis was 58.5 µM; with Leishmania guyanensis, 21.5 µM.

Take `N=C(N)c1ccc(OCCCCCOc2ccc(C(=N)N)cc2)cc1` [PENTAMIDINE]: the IC50 was 2.9 µM in the assay on Leishmania braziliensis and 0.9 µM with Leishmania guyanensis.

As for `Nc1nccc(-c2nccc3c4ccccc4n(O)c23)n1`, the IC50 in the assay with Leishmania braziliensis is 253 µM; in the assay with Leishmania guyanensis, 438 µM.

In the case of `Nc1nccc(-c2nccc3c2[nH]c2ccccc23)n1` [ANNOMONTINE], the IC50 was 34.8 µM in the assay with Leishmania braziliensis and greater than 613 µM in the assay with Leishmania guyanensis.
